1 substance from PMC11203390 (Molecular Therapy. Nucleic Acids, 2024) can be followed below.

One data set deals with siRNA. Description: Electrophoretic mobility shift assay. The format is binding. Particulars: pH 7. In short, it runs like this: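 Negative-control siRNA mixed with peptide at 1:20–1:100 siRNA:peptide molar ratios in RNase-free water, then incubated 1 h at 4, 25, 37 or 50 °C to encapsulate. For competition, DSS, 8 M urea stock or 20% NaCl stock was added before or after encapsulation. Complexes were run in dye-free glycerol loading buffer (5% final) on 4% agarose gels stained with ethidium bromide.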
A general note: A gel shift assay detects complexes by their altered migration in electrophoresis.

In another data set the target is Integrin α2 (ITGA2) (Homo sapiens, UniProt P17301). Description: Direct ELISA on HE25-coated plates, ITGA2. In kind it is binding. Particulars: negative control receptor. In general terms: An ELISA detects its analyte on a solid surface through an enzyme-linked reagent.
A further data set has as its target SARS-CoV-2 spike RBD (Severe acute respiratory syndrome coronavirus 2, UniProt P0DTC2).

Integrin α2 (ITGA2), sequence (P17301 30-1132 limits assumed): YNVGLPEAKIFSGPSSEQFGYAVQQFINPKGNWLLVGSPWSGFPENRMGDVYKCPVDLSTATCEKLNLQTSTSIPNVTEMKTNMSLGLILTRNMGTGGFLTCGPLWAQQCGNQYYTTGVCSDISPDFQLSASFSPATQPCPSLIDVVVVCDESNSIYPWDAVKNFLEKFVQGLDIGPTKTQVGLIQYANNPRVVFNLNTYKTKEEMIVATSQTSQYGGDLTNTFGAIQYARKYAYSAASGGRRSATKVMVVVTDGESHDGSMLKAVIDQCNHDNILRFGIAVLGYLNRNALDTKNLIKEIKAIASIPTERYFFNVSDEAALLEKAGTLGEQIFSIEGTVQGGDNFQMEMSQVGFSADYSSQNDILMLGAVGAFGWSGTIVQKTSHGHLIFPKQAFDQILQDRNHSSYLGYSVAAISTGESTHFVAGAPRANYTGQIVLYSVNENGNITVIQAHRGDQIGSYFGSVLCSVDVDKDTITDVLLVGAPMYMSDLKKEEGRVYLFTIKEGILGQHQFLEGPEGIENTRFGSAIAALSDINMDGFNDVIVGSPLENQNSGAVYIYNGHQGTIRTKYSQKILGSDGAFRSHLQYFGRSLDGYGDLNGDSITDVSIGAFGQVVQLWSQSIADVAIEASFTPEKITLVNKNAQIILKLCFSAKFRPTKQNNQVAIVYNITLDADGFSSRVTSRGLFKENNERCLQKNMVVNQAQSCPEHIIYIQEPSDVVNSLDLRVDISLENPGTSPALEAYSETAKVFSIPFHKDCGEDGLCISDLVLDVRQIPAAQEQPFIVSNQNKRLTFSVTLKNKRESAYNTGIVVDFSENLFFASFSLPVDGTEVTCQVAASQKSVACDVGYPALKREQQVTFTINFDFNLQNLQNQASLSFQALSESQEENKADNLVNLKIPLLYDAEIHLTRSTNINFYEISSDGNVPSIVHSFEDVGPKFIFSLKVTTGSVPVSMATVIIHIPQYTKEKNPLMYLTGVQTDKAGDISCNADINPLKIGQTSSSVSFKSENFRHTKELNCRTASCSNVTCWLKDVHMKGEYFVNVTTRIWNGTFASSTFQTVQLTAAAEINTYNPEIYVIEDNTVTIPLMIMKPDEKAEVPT

As for “stearyl-HEHHEHHEHEHGFLGRVRVLRGDKW-amide [HE25]”, the “effect of DSS on binding and preformed complex” value in the data set with siRNA (EMSA competition, 20 mg/mL DSS before or after encapsulation, 50°C, molar ratio 1:100) was “interfere with the binding and disassemble the preformed complex”. Further, the “effect of urea on binding and preformed complex” value in the data set on siRNA (EMSA competition, 1.6 M urea before or after encapsulation, 50°C, molar ratio 1:100) is given as “hindered initial binding but did not affect the ones formed”. Also, in the data set on siRNA (EMSA competition, 4% NaCl before or after encapsulation, 50°C, molar ratio 1:100), the “effect of NaCl on binding and disassembly” value is recorded as “no notable effect on either binding or disassembly”. In addition, the “effect of urea on binding” value with siRNA (EMSA competition, urea, 4°C, molar ratio 1:100) is “not observed before encapsulation”. For the same substance, in the data set on siRNA (EMSA, 50°C), the “encapsulation efficiency at 50°C” value is listed as “significantly increases”. In addition, the “binding of ITGA2 to HE25” value at Integrin α2 (ITGA2) is recorded as “did not efficiently bind”. The “binding of spike RBD to HE25-coated plates” value at SARS-CoV-2 spike RBD is given as “recognized”.
